The values below come from ChEMBL document CHEMBL1126626, “Synthesis and pharmacological evaluation of (nitrooxy)alkyl apovincaminates” (1993).

Assay [1] relates to Canis familiaris. The assay can be described thus: Effect on femoral blood flow (FBF) was studied, after intra arterial administration in anesthetized dogs relative to vinpocetine. The format is functional, Canis lupus familiaris. A digest of the protocol:
(§1)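 Compounds were given intraarterially to anesthetized dogs. Dose-response curves were built from peak response values. Potency was expressed as a ratio to vinpocetine, set at 1.0.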

Assay [2] has as its system Canis familiaris. The assay can be described thus: Effect on vertebral blood flow (VBF) was studied, after intra arterial administration in anesthetized dogs relative to vinpocetine. Format: functional, Canis lupus familiaris. The procedure, abridged: as §1

Each structure is given as a SMILES string.

As to `CC[C@@]12C=C(C(=O)OCCO[N+](=O)[O-])n3c4c(c5ccc(Br)cc53)CCN(CCC1)[C@H]42`, the Potency ratio in assay [1] was 0.36; in assay [2] it was 0.58.

For `CC[C@@]12C=C(C(=O)OCCCCCCCCCCO[N+](=O)[O-])n3c4c(c5ccccc53)CCN(CCC1)[C@H]42`, the figures for the Potency ratio in assay [1] and in assay [2] were 0.16 and 0.48, respectively.

For the compound `CC[C@@]12C=C(C(=O)OCCCCCCO[N+](=O)[O-])n3c4c(c5ccccc53)CCN(CCC1)[C@H]42`, the values for the Potency ratio in assay [1] and in assay [2] were 0.84 and 0.99, respectively.

In the case of `CC[C@@]12C=C(C(=O)OCCCCCO[N+](=O)[O-])n3c4c(c5ccccc53)CCN(CCC1)[C@H]42`, the Potency ratio in assay [1] is 1.07; in assay [2] it was 1.09.

Turning to `CC[C@@]12C=C(C(=O)OCCCO[N+](=O)[O-])n3c4c(c5ccccc53)CCN(CCC1)[C@H]42`, the Potency ratio amounted to 1.91 in assay [1] and 1.85 in assay [2].

Turning to `CC[C@@]12C=C(C(=O)OCCCCCCCCCCCO[N+](=O)[O-])n3c4c(c5ccccc53)CCN(CCC1)[C@H]42`, the Potency ratio is 0.38 in assay [1] and 0.33 in assay [2].

Turning to `CC[C@@]12C=C(C(=O)OCCCCCCCCCO[N+](=O)[O-])n3c4c(c5ccccc53)CCN(CCC1)[C@H]42`, the Potency ratio in assay [1] is listed as 0.15; in assay [2] it was 0.33.

With `CC[C@@]12C=C(C(=O)OCCO[N+](=O)[O-])n3c4c(c5ccccc53)CCN(CCC1)[C@H]42`, the Potency ratio in assay [1] is 4.72; in assay [2] it was 3.83.

As to `CC[C@@]12C=C(C(=O)OCCCCCCCO[N+](=O)[O-])n3c4c(c5ccccc53)CCN(CCC1)[C@H]42`, the values for the Potency ratio in assay [1] and in assay [2] were 0.67 and 0.82, respectively.

`CC[C@@]12C=C(C(=O)OCCCCO[N+](=O)[O-])n3c4c(c5ccccc53)CCN(CCC1)[C@H]42`: the Potency ratio in assay [1] is given as 1.63; in assay [2], 1.25.

For the compound `CC[C@@]12C=C(C(=O)OCCCCCCCCO[N+](=O)[O-])n3c4c(c5ccccc53)CCN(CCC1)[C@H]42`, the Potency ratio in assay [1] was determined as 0.34; in assay [2], 0.35.

As for `CC[C@]12CCCN3CCc4c(n(c5cc(Br)ccc45)[C@@](O)(C(=O)OC)C1)[C@@H]32` [BROVINCAMINE], the Potency ratio in assay [1] was 0.28; in assay [2], 0.17.

For the compound `CCOC(=O)C1=C[C@]2(CC)CCCN3CCc4c(n1c1ccccc41)[C@@H]32` [VINPOCETINE], the Potency ratio in assay [1] and in assay [2] was 1 throughout.
